Rows were chosen to be rich in hits. Some 2.6% of all compounds tested hit in one or more screens of this group.
DENV2 CPE: inhibitors of DENV2 cytopathic effect, primary screen, cell-based, plate reader, single concentration. DENV2-infected cells, cytopathic effect rescue. AID 651640, 2012. 1.7% of 350,000 active. CPE inhibition, % at 9.99 µM; in the data active = CPE inhibition above about 20%, passing the limit was not always enough; inconclusive = no clear call, values can overlap the other calls; tested in BHK-21 cells;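 note: 0% = median of neutral control wells and 100% = median of positive control wells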
ERAP1 inh: human ERAP1 aminopeptidase inhibitors, primary screen, biochemical, single point, plate reader; recombinant ERAP1, Leu-AMC fluorescence, 60 min; inhibition, % at 10.7 µM; AID 652197, 2013; Endoplasmic reticulum aminopeptidase 1 (Homo sapiens), Q9NZ08; 0.15% of 340,000 active;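 active = mean replicate inhibition of at least 30%, or all replicates individually reaching that 30% level; inactive = mean below 30% and not every replicate reaching it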;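 note: 0% = neutral control wells and 100% = L-leucinethiol positive control wells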
Target sequence (Q9NZ08 whole entry, looked up): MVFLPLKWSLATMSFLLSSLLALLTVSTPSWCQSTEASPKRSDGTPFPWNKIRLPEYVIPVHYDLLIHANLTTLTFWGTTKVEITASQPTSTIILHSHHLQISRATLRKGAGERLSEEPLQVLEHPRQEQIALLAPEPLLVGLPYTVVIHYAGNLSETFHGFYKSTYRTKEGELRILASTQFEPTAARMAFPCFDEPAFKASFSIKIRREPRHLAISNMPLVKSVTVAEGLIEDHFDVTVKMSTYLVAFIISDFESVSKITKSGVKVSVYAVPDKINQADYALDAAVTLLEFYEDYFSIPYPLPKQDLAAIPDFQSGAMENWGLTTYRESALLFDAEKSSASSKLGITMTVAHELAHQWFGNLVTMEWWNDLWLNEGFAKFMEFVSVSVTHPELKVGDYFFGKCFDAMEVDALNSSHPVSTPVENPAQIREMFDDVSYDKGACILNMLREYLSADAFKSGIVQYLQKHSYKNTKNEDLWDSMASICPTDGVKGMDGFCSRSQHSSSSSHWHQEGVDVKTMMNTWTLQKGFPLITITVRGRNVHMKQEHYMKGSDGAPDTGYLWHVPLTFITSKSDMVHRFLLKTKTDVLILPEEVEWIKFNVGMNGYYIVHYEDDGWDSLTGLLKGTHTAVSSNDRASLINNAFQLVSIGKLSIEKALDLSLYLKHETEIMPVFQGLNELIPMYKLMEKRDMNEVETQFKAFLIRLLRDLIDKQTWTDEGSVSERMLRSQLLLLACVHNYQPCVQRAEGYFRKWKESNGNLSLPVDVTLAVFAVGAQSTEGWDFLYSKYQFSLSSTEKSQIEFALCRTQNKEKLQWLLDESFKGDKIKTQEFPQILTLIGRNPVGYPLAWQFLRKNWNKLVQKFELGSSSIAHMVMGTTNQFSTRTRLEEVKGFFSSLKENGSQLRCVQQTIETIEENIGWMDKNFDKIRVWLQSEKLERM
E-sel inducer: E-selectin induction in HUVECs, primary screen, imaging, HUVEC, immunofluorescence imaging, single point; P16581; 0.37% of 260,000 active; activation, % at 7.58 µM; normalized: neutral wells 0, TNF-alpha wells 100;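 active = mean E-selectin-positive cell signal at least 10% of the positive control, reached in at least 60% of replicates, without over 20% cell loss; inconclusive = no rule given, readout overlaps actives, possibly toxicity-flagged; inactive = the rest, including those meeting only one limit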
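Read-out basis: % PE-positive cells; Test system: HUVEC primary endothelial cells; Technique: immunofluorescence imaging; Dosing: single-point compound dose.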
miR122 inh: miR-122 Renilla sensor signal increase in Huh7, primary screen, miR-122 inhibitor project, cell-based, single point, plate reader. Huh7 miR-122 Renilla luciferase sensor, 48 h; neutral wells = 0, positive control = 100. activation (reporter increase), % at 12.5 µM. 0.3% of 340,000 active;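 active = mean replicate activation score at least 90 and every replicate individually at or above 90; inconclusive = only one of the two criteria met; inactive = neither criterion met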;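 note: higher luciferase means less miR-122 activity so hits act as miR-122 inhibitors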
F508del corr: F508del CFTR correction, initial screen, CFBE line, single point; CFBE cells, YFP halide quenching; stimulated with forskolin plus potentiator P3; % fluorescence drop versus neutral controls; activity (quench increase), % at 7.58 µM; 0.36% of 350,000 active;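 active = mean added fluorescence quench of at least 8% versus neutral control, with both replicates also reaching 8%; inconclusive = only one of the mean or replicate conditions met; inactive = mean below 8% and not both replicates reaching 8%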;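 note: cells transiently co-express mutant CFTR-F508del with the halide-sensitive YFP; corrector assay measuring rescue of mutant channel to the surface after 24 h compound exposure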
GSIS activator: GLuc luminescence reporter in INS-1E cells, primary screen for activators of glucose-dependent secretion of insulin | INS-1E GLuc reporter insulin secretion, 2-3 h | activation, % at 16.6 µM | 0.61% of 370,000 active | AID 743287, 2014;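 active = lowest replicate activation of at least 40%, so every replicate reaches that level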;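 note: 0% = median of neutral control wells and 100% = median of IBMX positive control wells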
* marks the source's active call; other numbers are inactive results; ? = inconclusive; · = no result shown; [ ] = remark or other dose.

SMILES | DENV2 CPE | ERAP1 inh | E-sel inducer | miR122 inh | F508del corr | GSIS activator
COc1ccccc1Nc1ncnc2c1c(C)c(C)n2CCCN(C)C | 42* | 2 | 0 | 2 | -3 | 9
CC(=O)Nc1ccc2c(c1)C(=O)N(C)[C@@H]1CC[C@@H](CC(=O)NCCCN3CCOCC3)O[C@H]1CO2 | · | · | 0 | 17[16.7 µM] | -4 | 6
COc1ccc(NC(=O)Nc2ccc3c(c2)CC(=O)N([C@H](C)CO)C[C@H](C)[C@H](CN(C)C(=O)NC2CCCCC2)O3)cc1 | 29* | 2 | 0 | -8[16.7 µM] | 0 | -3
O=C(C1CC1)N1CC[C@@H]2[C@@H](CO)Nc3ccc(C#Cc4ccc(F)cc4)cc3[C@@H]21 | 3 | · | 4 | -3[16.7 µM] | 2 | -13
COc1cccc(N2CCc3c(C)nc4ccc(Cl)cc4c32)c1 | 41* | -1 | 0 | -1 | 5 | ·
CO[C@@H]1CN(C)C(=O)c2cc(NC(=O)c3ccccc3)ccc2OC[C@H](C)N(CC2CC2)C[C@@H]1C | · | · | 1 | 15[16.7 µM] | -2 | 5
CC(OC(=O)c1ccc(S(C)(=O)=O)c([N+](=O)[O-])c1)C(=O)NC1C2CC3CC(C2)CC1C3 (stereo unspecified) | 4 | -6 | 0 | -3 | -1 | 143*
COc1ccc(CN(C)C[C@H]2OCCCC[C@@H](C)Oc3ccc(NC(=O)NC4CCCCC4)cc3C(=O)N([C@@H](C)CO)C[C@H]2C)cc1 | 8 | -1 | 0 | -5[16.7 µM] | 1 | -2
CCO[C@@H]1OC(C(=O)N2CCN(Cc3ccc4c(c3)OCO4)CC2)=C[C@H](C(C)(C)C)[C@H]1CCCO | 9 | -1 | · | · | 0 | ·
COc1ccc(NS(=O)(=O)c2cc(NC(=O)CCNC(=O)c3ccco3)ccc2OC)cc1 | -5 | 2 | · | 50 | 0 | 0
CC12CCC(=O)N1C(C(=O)Nc1ccc(S(=O)(=O)N3CCCCC3)cc1)CS2 (stereo unspecified) | 32* | 1 | 1 | 1 | 0 | -21
C[C@@H]1CCCCO[C@@H](CN(C)C(=O)Nc2cccc3ccccc23)[C@@H](C)CN([C@H](C)CO)C(=O)c2cc(NS(=O)(=O)c3ccc(Cl)cc3)ccc2O1 | 5 | 2 | · | 4[16.7 µM] | 0 | 30
CC1(C)N([O-])C(c2cccs2)=C[N+]1=O | · | · | · | 103* | · | ·
CCOC(=O)C(C)Oc1cccc2c(=O)n(CC(=O)NCc3ccccc3)ccc12 (stereo unspecified) | 6 | -3 | · | 49 | 0 | 5
COc1ccccc1NC(=O)N1CCCCN2[C@H](CO)[C@H](c3ccc(-c4cccc(C)c4)cc3)[C@@H]2C1 | 22* | 4 | -1 | -14[16.7 µM] | -1 | 3
O=C(C[C@@H]1CC[C@@H](NC(=O)C2CCOCC2)[C@@H](CO)O1)NCC1CC1 | 1 | -1 | 0 | · | 0 | -6
CC(C)C[C@@H](COc1ccccc1)N1CCN(Cc2ccccc2)CCC1=O | 28* | · | 0 | · | 2 | -5
O=S(=O)(Nc1cccc(-c2cn3c(n2)SCC3)c1)c1ccccc1F | -3 | 37* | 0 | 0 | 0 | 0
CCCNC(=O)[C@@H]1[C@@H](CO)[C@@H]2Cn3c(ccc(-c4ccccc4F)c3=O)[C@H]1N2S(C)(=O)=O | 11 | 0 | 1 | 15[16.7 µM] | 2 | 6
CC(=O)[C@]12O[C@]3(COC[C@H](c4ccccc4)N3C1=O)[C@@H]1C(=O)N(C)C(=O)[C@@H]12 | 11 | 0 | · | · | -1 | ·
COc1cccc(CN2CC3(CCN(C)CC3)c3c(n(C)c4cc(OC)ccc34)[C@@H]2CO)c1 | 11 | 4 | 1 | · | 2 | 16
N#C/C(=N\Nc1ccc(Cl)cc1)C(N)=S | -5 | · | 72* | -16 | ? | -47
CN(C)CC1CC/C(=C\c2ccc(O)cc2)C1=O (stereo unspecified) | 1 | 2 | 0 | · | -2 | -9
Cc1ccc(S(=O)(=O)NCc2csc(-c3cccs3)n2)cc1 | -3 | 0 | 7 | · | 0 | 48*
COc1ccccc1-c1cc(C(F)(F)F)nc(S(=O)(=O)CCCC(=O)Nc2cc(C)on2)n1 | · | · | · | 4 | · | ·
SMILES | DENV2 CPE | ERAP1 inh | E-sel inducer | miR122 inh | F508del corr | GSIS activator
C[C@@H](NC(=O)C[C@H]1CC[C@H]2[C@@H](COC[C@@H](O)CN2C)O1)c1ccccc1 | -2 | 0 | 0 | 1[16.7 µM] | -1 | 6
COCCCN1C(=O)C(CC(=O)NC2CCCCC2)CC(C(=O)N(C(C)C)C(C)C)=C1C (stereo unspecified) | 27* | -1 | 1 | -2 | 2 | -4
CCOC(=O)N1CCC(NC(=O)c2ccc3c(c2)N=C(C)c2c(C)ccc(C)c2S3)CC1 | -1 | 2 | · | 74 | 11* | -22
C[C@@H]1CN([C@@H](C)CO)C(=O)c2cccc(NC(=O)NC3CCCCC3)c2O[C@H]1CN(C)CC1CCCCC1 | 44* | -3 | 0 | 32[16.7 µM] | 0 | 6
O=C(NCc1ccccc1)c1ccc(C(=O)NCc2ccccc2)cc1 | -2 | -3 | 0 | · | -2 | 11
CSc1nc(N2CCOCC2)cc(N2CCOCC2)n1 | 1 | -2 | 5 | · | 0 | 57
COc1ccc(N(CC(=O)N2CCN(C)CC2)S(=O)(=O)c2cc(C)ccc2OC)cc1Cl | 83* | -3 | -2 | 2 | -3 | -11
CS(=O)(=O)N1[C@H](C#N)[C@@H](c2ccc(C#Cc3cccc(F)c3)cc2)[C@H]1CO | -19 | 0 | 0 | · | -1 | -16
COc1cc(C(=O)OCCCN(C)C)cc(OC)c1OC | -2 | -2 | 0 | 0 | 2 | 7
C[C@@H]1CCCCO[C@H](CN(C)C(=O)Nc2ccc(F)cc2)[C@@H](C)CN([C@H](C)CO)C(=O)c2cc(NS(C)(=O)=O)ccc2O1 | -3 | 2 | 0 | 11[16.7 µM] | 2 | 7
CO[C@H]1CN(C)C(=O)c2cc(NC(=O)c3ccc4c(c3)OCO4)ccc2OC[C@H](C)N(CCC(F)(F)F)C[C@H]1C | -2 | -2 | 0 | · | -1 | -14
COc1ccc(-n2c(C)cc(/C=C3/SC(=O)N(CC(=O)N4CCOCC4)C3=O)c2C)cc1 | -2 | -2 | 0 | · | -2 | 24
COc1ccc([C@H]2C[C@@H](n3cc(C4CC4)nn3)[C@H](O)CN2Cc2cccs2)cc1 | 35* | -4 | · | -7 | -4 | -10
CC(C)(C)OC(=O)N1CCC(NC(=O)c2nc[nH]c2C(=O)NCC(=O)OCc2ccccc2)CC1 | 38* | · | 0 | -1 | -1 | -33
O=C(NCCN1CCCC1)C1CCC(=O)N(CCCN2CCOCC2)C1 (stereo unspecified) | 35* | -1 | 0 | · | 1 | 33
Cc1cc(NS(=O)(=O)c2ccc(NC(=O)C(C)Oc3ccc(Cl)cc3)cc2)no1 (stereo unspecified) | · | · | · | · | · | 5
CCc1nnc(NC(=O)CSc2nnc3nc(C)cc(C)n23)s1 | 4 | 0 | · | · | -2 | 43*

Bioassay records: PubChem, Broad Institute
